Rin1-Abl PPI inh: inhibitors of Rin1-Abl protein binding, primary screen, biochemical, TR-FRET; Tyrosine-protein kinase ABL1 (Homo sapiens) + Ras and Rab interactor 1 (Homo sapiens), …; inhibition, % at 7.35 µM; AID 588664, 2011; 360,000 compounds, 0.4% hits; in the data active means inhibition above about 5%, passing the limit was not always enough
Target sequence (P00519 whole entry, looked up): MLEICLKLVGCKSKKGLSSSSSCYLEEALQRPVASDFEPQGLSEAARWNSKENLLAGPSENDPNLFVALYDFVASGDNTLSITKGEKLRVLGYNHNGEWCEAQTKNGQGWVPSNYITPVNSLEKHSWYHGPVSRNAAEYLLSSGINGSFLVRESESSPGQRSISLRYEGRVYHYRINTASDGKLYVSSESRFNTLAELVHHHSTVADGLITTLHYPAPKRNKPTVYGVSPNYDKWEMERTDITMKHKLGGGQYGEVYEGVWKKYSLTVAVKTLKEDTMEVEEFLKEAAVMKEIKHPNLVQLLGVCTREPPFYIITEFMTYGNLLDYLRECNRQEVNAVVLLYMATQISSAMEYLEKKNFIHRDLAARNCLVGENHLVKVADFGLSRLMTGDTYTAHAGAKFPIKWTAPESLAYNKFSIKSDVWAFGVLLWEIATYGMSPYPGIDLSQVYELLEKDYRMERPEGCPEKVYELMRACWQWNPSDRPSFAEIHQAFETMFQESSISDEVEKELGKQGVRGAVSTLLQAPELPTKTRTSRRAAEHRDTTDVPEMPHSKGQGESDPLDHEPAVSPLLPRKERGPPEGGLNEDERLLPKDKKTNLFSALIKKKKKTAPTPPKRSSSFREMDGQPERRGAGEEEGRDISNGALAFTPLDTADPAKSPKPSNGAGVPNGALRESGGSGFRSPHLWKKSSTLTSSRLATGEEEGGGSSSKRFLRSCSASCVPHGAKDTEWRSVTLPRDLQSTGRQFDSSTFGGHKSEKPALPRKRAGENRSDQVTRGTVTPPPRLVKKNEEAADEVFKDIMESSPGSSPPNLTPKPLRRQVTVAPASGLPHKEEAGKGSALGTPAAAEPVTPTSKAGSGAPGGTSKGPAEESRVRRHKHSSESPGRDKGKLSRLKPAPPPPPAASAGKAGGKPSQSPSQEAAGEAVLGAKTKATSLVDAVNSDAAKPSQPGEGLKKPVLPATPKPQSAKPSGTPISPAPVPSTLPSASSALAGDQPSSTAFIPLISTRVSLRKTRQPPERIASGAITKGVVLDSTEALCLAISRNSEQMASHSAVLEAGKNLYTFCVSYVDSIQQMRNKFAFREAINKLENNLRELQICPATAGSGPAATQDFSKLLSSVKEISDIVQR
Target sequence (Q13671 whole entry, looked up): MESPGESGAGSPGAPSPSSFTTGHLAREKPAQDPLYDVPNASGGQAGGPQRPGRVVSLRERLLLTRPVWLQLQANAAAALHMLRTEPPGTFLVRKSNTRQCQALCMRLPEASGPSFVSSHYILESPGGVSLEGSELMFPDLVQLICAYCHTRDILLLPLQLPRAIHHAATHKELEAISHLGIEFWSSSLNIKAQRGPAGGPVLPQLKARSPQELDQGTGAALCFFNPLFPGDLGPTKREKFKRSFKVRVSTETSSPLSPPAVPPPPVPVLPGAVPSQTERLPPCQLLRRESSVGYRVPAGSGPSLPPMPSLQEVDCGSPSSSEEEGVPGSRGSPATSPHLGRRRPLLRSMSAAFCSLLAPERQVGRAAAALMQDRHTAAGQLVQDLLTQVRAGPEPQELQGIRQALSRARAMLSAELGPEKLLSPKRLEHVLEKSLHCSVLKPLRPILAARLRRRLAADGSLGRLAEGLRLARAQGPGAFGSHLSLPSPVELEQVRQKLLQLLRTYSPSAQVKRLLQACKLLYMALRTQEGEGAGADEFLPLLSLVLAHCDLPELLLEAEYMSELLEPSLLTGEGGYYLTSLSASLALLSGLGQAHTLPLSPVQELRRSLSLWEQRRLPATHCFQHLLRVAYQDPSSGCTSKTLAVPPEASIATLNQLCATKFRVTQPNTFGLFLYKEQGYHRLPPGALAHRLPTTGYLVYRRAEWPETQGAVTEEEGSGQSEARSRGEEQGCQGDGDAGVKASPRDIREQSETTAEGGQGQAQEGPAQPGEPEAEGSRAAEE
SR-BI DiI inh: inhibitors of SR-BI mediated HDL lipid uptake, primary screen, ldlA[mSR-BI] cells, fluorescence, single point. Scavenger receptor class B member 1 (Mus musculus), Q61009. 320,000 compounds, 0.96% hits. ldlA[mSR-BI] CHO cells, DiI-HDL uptake fluorescence, 3 h. inhibition, % at 12.5 µM;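 active means mean replicate inhibition of at least 70% and a set share of replicates each scoring 70 or more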;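 further: 0% = median of neutral control wells and 100% = median of positive control wells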
SR-BI uptake up: activators of SR-BI mediated DiI-HDL uptake, primary screen, ldlA[mSR-BI] CHO cells, DiI fluorescence | 3 h; 100 = double the neutral-control signal | activation, % at 12.5 µM | 320,000 compounds, 0.096% hits;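 active means mean replicate activation of at least 60% and every replicate at or above 60%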;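 further: 0% = median plate neutral-control signal and 100% = twice that signal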
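Material: SR-BI-overexpressing, LDLR-lacking CHO cells | Dosing: Single compound concentration, delivered by pin transfer | Probe or stimulus: Labelled HDL, 10 µg/mL | Signal: Bottom-read cell fluorescence after medium removal, ex 550/em 595 nm | Schedule: 3 h, 37 °C | Evaluation: HDL uptake via cellular fluorescence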
GRK2 inh: compounds blocking aptamer binding on GRK2 – biochemical, human GRK2, bead flow cytometry, HTS, primary screen | FAM-aptamer displacement from GRK2 | inhibition of aptamer binding, % at 10 µM | 330,000 compounds, 0.59% hits;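 active means inhibition of aptamer binding above 40%, roughly 3 SD of noise, on plates passing a quality check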;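 further: median bead fluorescence of bound FAM aptamer so fluorescent compounds give negative values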
Rin1 Abl conf: Rin1-Abl binding inhibitor retest, confirmation, biochemical, TR-FRET; purified proteins; AID 602124, 2011; shares compounds with Rin1-Abl PPI inh; inhibition, % at 7.35 µM; 1,300 compounds, 49% hits
GFP quench: GFP fluorescence inhibitors and quenchers, artefact control for Rin1-Abl interaction inhibitor project, biochemical. AID 602125, 2011. 1,300 compounds, 8.5% hits. inhibition, % at 6.75 µM. inhibitors/quenchers counterscreen. shares compounds with Rin1-Abl PPI inh;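 further: ABL1-eGFP fusion protein alone without its partner RIN1-SBP; 0% = protein with vehicle and 100% = wells lacking protein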
GFP quench dose: GFP fluorescence inhibitors and quenchers, dose response, artefact control for Rin1-Abl interaction inhibitor project, biochemical; shares compounds with Rin1-Abl PPI inh; GFP fluorescence interference/quenching counterscreen; IC50, µM; 230 tested, under 10 active; AID 602182, 2012; call rule not given here;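 further: ABL1-eGFP fusion protein alone without its RIN1 binding partner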
Active calls of the source: *; ? = inconclusive; nt = not tested or not shown. Shown are actives, neighbours in structure and some others; about 1.9% of the full set was active somewhere. Unless noted, no stated cut-off is given here; in the data, active means inhibition above about 6.5%; inactive means the rest.

SMILES	Rin1-Abl PPI inh	SR-BI DiI inh	SR-BI uptake up	GRK2 inh	Rin1 Abl conf	GFP quench	others
C#CCOCCOCCOCCNc1nc(N2CCOCC2)nc(N2CCN(C(=O)[C@H](Cc3ccc(O)cc3)n3cc([C@@H](N)C(C)CC)nn3)CC2)n1 (stereo partly drawn)	11*	0	0	0	14*	0
CCN1C(=O)CC(n2c(C)nc3ccccc32)C1=O (stereo not drawn)	7.9*	6	-6	0	-1	-1
CC(C)N(CC(N)=O)C(=O)c1sc2cc(F)ccc2c1Cl	7.0*	-5	5	0	0	1
N#CC1=C(N)OC2=C(C(=O)CCC2)C1c1cc2c(cc1Br)OCO2 (stereo not drawn)	-4	-20	20	1	nt	nt
CC(C)Cn1cnc2c(c1=N)C(c1ccccc1)C1=C(CC(C)(C)CC1=O)O2 (stereo not drawn)	7.0*	3	-3	2	1	-1
CC(NC(=O)C(=O)c1cn(CC(=O)N2CCOCC2)c2ccccc12)c1ccccc1 (stereo not drawn)	18*	6	-6	2	-4	1
CCOC(=O)c1ccc(NC(=O)COc2ccccc2OC)cc1	2	17	-17	0	nt	nt
Cc1[nH]c(=O)[nH]c1C(=O)CCCCC(=O)OCC(=O)Nc1ccccn1	90*	-14	14	0	97*	-1
O=C(C1CC(c2cccc(Br)c2)=NO1)N1CCc2ccccc2C1 (stereo not drawn)	2	-23	23	0	nt	nt
Clc1cc(Cl)cc(Nc2ccccc2CN(C/C=C/c2ccc3c(c2)OCO3)Cc2ccccc2)c1	0	nt	nt	nt	nt	nt
COc1ccc(NC(=O)CN(C)C(=O)c2cccc(S(=O)(=O)Nc3ccc(F)cc3)c2)cc1	0	10	-10	0	nt	nt
CC1CC(C)CN(CC(=O)Nc2ccc3c(c2)OCCO3)C1 (stereo not drawn)	6.3*	-4	4	5	2	3
COc1ccc(OCC(=O)Nc2cccc(S(=O)(=O)N(C)c3ccccc3)c2)c([N+](=O)[O-])c1	-5	-11	11	0	nt	nt
O=C(COC(=O)c1cccc(OC(F)F)c1)Nc1cc(S(=O)(=O)N2CCCC2)ccc1Cl	1	nt	nt	nt	nt	nt
O=S(=O)(Nc1cc(C(F)(F)F)ccc1N1CCOCC1)c1ccccc1	0	-43	43	1	nt	nt
O=C(Nc1ccn(CCCN2CCN(c3ncccn3)CC2)c(=O)n1)OCc1ccccc1	8.5*	nt	nt	nt	11*	-1
Cc1[nH]n(-c2ccccc2)c(=O)c1C(c1cccc([N+](=O)[O-])c1)c1c(C)[nH]n(-c2ccccc2)c1=O	9.1*	28	-28	0	0	-1
Clc1ccc(-n2ncc3c(N4CCCCCC4)ncnc32)cc1	2	-5	5	0	nt	nt
Cc1cc2nc(C3CCCCC3)c(Cc3ccccc3)n2c(C)c1Br	3	nt	nt	nt	nt	nt
CN(C)c1ccc(CNC(=O)C2Cc3c(-c4cccc(C(N)=O)c4)ccnc3O2)cc1 (stereo not drawn)	7.0*	nt	nt	nt	7.2*	-2
NC(=O)c1[nH]cnc1N=NN(CCO)Cc1ccccc1	0	nt	nt	nt	nt	nt
CCC(C)c1ccc(S(=O)(=O)N2CC(=O)Nc3ccccc32)cc1 (stereo not drawn)	5.8*	-23	23	0	-1	1
CC1=C(C(=O)OC(C)C)C2(O)C(=O)c3ccccc3C2(O)N1 (stereo not drawn)	13*	-9	9	2	-2	-1
CC1(C(=O)OCC(=O)NCc2ccc(Cl)cc2)CC1(Cl)Cl (stereo not drawn)	-3	-12	12	0	nt	nt
COC(=O)c1cccc(NC(=O)c2ccc[n+]([O-])c2)c1	17*	47	-47	1	23*	1	GFP quench dose=>67
SMILES	Rin1-Abl PPI inh	SR-BI DiI inh	SR-BI uptake up	GRK2 inh	Rin1 Abl conf	GFP quench	others
CCCS(=O)(=O)N1CCN(Cc2ccccc2[N+](=O)[O-])CC1	9.5*	-15	15	0	0	0
O=C(CN1C(=O)CCSc2ccc(S(=O)(=O)N3CCOCC3)cc21)Nc1cccc(F)c1	16*	-6	6	15	15*	2
COc1ccccc1CCNC(=O)c1cccc(S(=O)(=O)N2CCc3ccccc3C2)c1	3	58	-58	2	nt	nt
NC(=O)c1cccc(-c2ccnc3c2CC(C(=O)Nc2ccccc2)O3)c1 (stereo not drawn)	12*	nt	nt	nt	8.6*	0
O=C(NCCCc1ccccc1)c1cccc(NC(=O)C2CCCC2)c1	-2	29	-29	nt	nt	nt
CN(C)c1ncnc2c1ncn2[C@H]1CN(Cc2ccc(Cl)cc2)C[C@@H](CO)O1	6.9*	nt	nt	nt	3	-3
O=C(/C=C/NNC(=O)c1ccccc1)c1ccccc1	-2	?	-71	1	nt	nt
CCOC(=O)c1ccc(CC(=O)c2ccc(O)c(O)c2O)o1	14*	5	-5	nt	7.3*	16*
Cc1ccc2nc(-c3cccs3)oc(=O)c2c1	1	-15	15	2	nt	nt
O=C1c2ccccc2CCC12OC2c1ccc([N+](=O)[O-])cc1 (stereo not drawn)	2	nt	nt	nt	nt	nt
CCc1ccc(CN(C)C(=O)C2=CC=CN3CCS(=O)(=O)N=C23)cc1	2	-30	30	nt	nt	nt
CC(=O)NC(C)(c1ccccc1)c1nc(-c2ccc(F)c(Cl)c2)cs1 (stereo not drawn)	-2	nt	nt	nt	nt	nt
CCOc1cc(N2CCOCC2)c(OCC)cc1NC(=O)c1[nH]c(C)c(C(C)=O)c1C	0	5	-5	3	nt	nt
O=C1OC(NCc2cccnc2)(c2ccc(Cl)cc2)c2ccccc21 (stereo not drawn)	12*	7	-7	0	7.4*	-2
CCCCCC1NC(=O)NC1CCCCCC(=O)O (stereo not drawn)	14*	1	-1	0	14*	0
COc1ccc(C(C)(O)c2nc(-c3ccncc3)cs2)cc1 (stereo not drawn)	2	nt	nt	nt	nt	nt
CC(=O)NC(c1ccc(N(C)C)cc1)c1cc(Cl)c2cccnc2c1O (stereo not drawn)	6.6*	nt	nt	nt	6.9*	2
